# Test results reported in ChEMBL document CHEMBL4513216, “Probing the Open Global Health Chemical Diversity Library for Multistage-Active Starting Points for Next-Generation Antimalarials” (ACS Infect Dis, 2020).
# Assay: Toxicity liver stage against HepG2, at 10uM
# Assay type: cell-based
# Design: test concentration 10 uM, cell line HepG2-A16-CD81EGFP
# Conditions: human, HepG2-A16-CD81EGFP cells; read-out: INHIBITION
# Method in brief: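 Uninfected HepG2-A16-CD81EGFP cells, 3 × 10^3 per well, 1536-well, plated on prespotted compound at 10 μM final, parasite-free screening media added to match infected plates; puromycin 10 μM positive, DMSO 0.5% negative; run in parallel with 48 h PbLuc assay at 37 °C, 5% CO2; viability by CellTiter-Glo luminescence, normalized to controls.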
row,Compound,cytotoxicity at 10 µM [%]
1,Cc1ccc(C(=O)N2CCCC(Nc3ccc(F)cc3)C2)cc1 (centres undefined),-3.53
2,CCCNC(=O)CNc1ccc(C(=O)N2CCCCC2C)cc1C (centres undefined),-7.67
3,O=C(NCc1ccc(F)cc1)NCC(O)(c1cccs1)C1CC1 (centres undefined),-1.13
4,CCC1=N[C@@]2(CC[C@@H]3CN(CC(C)C)C[C@@H]32)C(=O)N1,4.32
5,CC[C@@]1(O)CCN(CCCOc2ccc(C(N)=O)cc2)C[C@H]1O,-5.03
6,Cc1cc(C)n(CC2CCCN2CCCS(=O)(=O)N(C)C)n1 (centres undefined),-13.2
7,Cc1ccc2oc(C(=O)N3CCc4nnc(N(C)C)cc4C3)cc2n1,-3.25
8,Cc1cccc(CN2C(=O)C[C@H]3[C@@H]2CCN3Cc2nccs2)n1,-2.92
9,CC(C)(NC(=O)Nc1cnn(CC2CCCO2)c1)c1nccs1 (centres undefined),-2.64
10,COCC(=O)N1CCN(C(=O)c2cccs2)C[C@H]1C(=O)OC,-0.655
11,O=S(=O)(NC1=NCN(CCc2ccccc2)CN1)c1ccc(F)cc1,3.47
12,CN(C)CCOCC1CN(Cc2ccncc2)Cc2nnn(C)c21 (centres undefined),3.66
13,Cc1cnn(C2CCCN(C(=O)c3ccc(O)nc3)C2)c1 (centres undefined),-2.78
14,CN(C)C(=O)[C@@H]1C[C@@H]2[C@@H](CCN2Cc2nccs2)O1,-1.42
15,CC(C)(NC(=O)C1CCCN(C2CCCC2)C1)c1nnc(N)s1 (centres undefined),3.27
16,CCCc1cnc(C)nc1N1CCC(Cc2cccc(C(N)=O)c2)C1 (centres undefined),3.52
17,O=C(CN1CCc2onc(-c3ccccc3F)c2C1)NC1CC1,14.6
18,O=C1CC(c2ccccc2)C2(CCN(C(=O)c3ccncc3F)CC2)N1 (centres undefined),-76.9
19,CCOc1ccc(C(=O)NCc2ccnc(N3CCN(C)CC3)c2)cn1,0.935
20,Cn1cc(CC2CC(=O)N(Cc3ccc(OC(F)F)cc3)C2=O)cn1 (centres undefined),6.6
21,CCC(O)CN(CC(=O)Nc1cc(C)no1)c1ccccc1 (centres undefined),-2.59
22,O=C(c1ccccc1)N1CCC[C@]2(C[C@@H](Oc3ncccc3F)CO2)C1,-1.78
23,CN1CCC2(CC1)CC(NC(=O)c1csnn1)c1ccccc1O2 (centres undefined),-95.4
24,Cc1sc2c(C3CCCN(C)C3)nc(C)n2c1C (centres undefined),-26.9
25,COc1ccc(-n2nc(C)c(C(C)=O)c2C)cc1C(N)=O,-3.41
26,CCc1nc(CCNC(=O)C2CC2)sc1C,-14.1
27,CCN1CC2(CC1=O)CN(C(=O)N(C)C)CCN(S(C)(=O)=O)C2 (centres undefined),-0.757

row,Compound,cytotoxicity at 10 µM [%]
1,CCc1noc(CNc2nc(-c3cccnc3)nc3c2CCNCC3)n1,0.562
2,Cc1cccc(CN2CCc3ncnc(NC4CCC4)c3CC2)n1,-152
3,CCn1nnc2c1C(COCC(=O)N(C)C)CN(Cc1ccoc1)C2 (centres undefined),-2.98
4,COCCN1CCc2nc(SCc3ccc(F)cc3)[nH]c(=O)c2C1,-2.33
5,COC(=O)c1sccc1CN1CCN(C(=O)c2ccc(C)o2)CC1,2.37
6,Cc1noc(C)c1CNC(=O)N(C1CC1)C(C)c1ccco1 (centres undefined),5.68
7,CC(C)NC(=O)N1CCC2(CC1)[C@@H]1CN(C(=O)N(C)C)C[C@@H]1C(=O)N2C,4.32
8,CC(=O)Cc1c(C)nn(-c2cncc(C(N)=O)c2)c1C,-17.5
9,CC(C)n1ccc2c(C(=O)NC3CN4CCC3CC4)cccc21 (centres undefined),-54.2
10,CCOCC1CN(C(=O)c2ccnnc2)Cc2cnn(C)c21 (centres undefined),7.07
11,CNS(=O)(=O)Cc1ccc(CNC(=O)c2ccc(C)[nH]c2=O)cc1,-3.3
12,Cc1nc2ccccc2c(=O)n1CCC(=O)N1CCCCCC1,-6.57
13,Cc1ccc(N2C[C@H]3OCC[C@H]3[C@H](C(=O)NC3CCCC3)C2)nn1,-75.6
14,CN(Cc1cccc(-n2cccn2)c1)C(=O)c1cccc(N(C)C)c1,-0.809
15,CSC(C)(C)CNC(=O)NC1CCSCC1,17.5
16,Nc1nc(C2CCN(C(=O)c3cnccn3)CC2)cs1,-7.33
17,CCCNC(=O)NC(=O)CN1C=Nc2ccccc2S1(=O)=O,-3.12
18,CC1(C(N)=O)CCCN(c2cnccn2)C1 (centres undefined),-17.8
19,CC(=O)c1cc(CC(=O)N2CCN(S(=O)(=O)c3ccccc3)CC2)cs1,-0.943
20,Cn1cccc1C(=O)N1CCc2onc(Cn3cccn3)c2C1,-4.72
21,CNC(=O)c1cccc(CCNc2ncc(Br)cn2)c1,9.5
22,CC(C)NC(=O)CCNC(=O)c1c(Br)c2ccccc2n1C,8.59
23,O=C(NCc1cccnc1)N1CCC2(CC(=O)N(c3ccsc3)C2)C1 (centres undefined),-0.125
24,Cc1cnn(CCNCC(=O)NCCOc2ccc(F)cc2)c1,-4.45
25,Cc1ccc2c(c1)C1(CCN(C(N)=O)CC1)CN2CC1CC1,-109
26,CC(C)Cc1nc(NC(=O)c2cccnc2)n[nH]1,-1.18
27,CCC(CC)c1nnc(NC(=O)NC(C)Cn2cccn2)s1 (centres undefined),3.91
